Active and inactive are the calls of the source. The calls are words filed in the database; no cut-off is given here.

Assay [1] relates to Rattus norvegicus. The assay is described as follows: In vivo galactitol inhibitory activity measured by its ability to inhibit galactitol accumulation in diaphragm at 3 mg/Kg/day; NS=Not significant. The format is functional, organism-based. The procedure, abridged:
(§1)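 Rats (n = 6) fed 20% galactose for 4 days, with compound given in the diet at the stated mg/kg per day. Galactitol accumulation in lens, sciatic nerve or diaphragm is scored as percent inhibition versus the non-treated group, as means of 3–8 drug-treated tissue samples. Dunnett's multiple comparison test applies; NS means p > 0.05.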

The subject of assay [2] is Rattus norvegicus. The assay is described as follows: In vivo galactitol inhibitory activity measured by its ability to inhibit galactitol accumulation in lens at 3 mg/Kg/day; NS=Not significant. As to conditions: Lens of camera-type eye. The format is functional, organism-based. The procedure, abridged: as §1
Assay [3] addresses Aldo-keto reductase family 1 member B1 (Bos taurus) (UniProt P16116). Nature of the assay: In vitro aldose reductase inhibitory activity measured by NADPH-dependent inhibition of glyceraldehyde reduction in a partially purified bovine lens preparation at 10E-7 M. An outline of the steps: (§2)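 Aldose reductase partially purified from bovine lens. Inhibition of NADPH-dependent glyceraldehyde reduction is measured at the single stated concentration and reported as percent inhibition, the mean of two determinations.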

The test system of a further assay is Mus musculus. Nature of the assay: Antihyperglycemic activity measured as percent decrease in mice plasma glucose at 100 mg/Kg/day. The format is functional. An outline of the steps: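 Male db/db (C57BL/KsJ) mice, 4–6 per group, dosed at 100 mg/kg per day. Plasma glucose of the drug-treated group is expressed as percent decrease relative to a vehicle-treated control group. Values are mean ± SE, with p < 0.05 marked.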

Assay [4] concerns Rattus norvegicus. Nature of the assay: In vivo galactitol inhibitory activity measured by its ability to inhibit galactitol accumulation in sciatic nerve at 3 mg/Kg/day; NS=Not significant. In kind it is functional, organism-based. The procedure, abridged:
(§3)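 Rats (n = 6) fed 20% galactose for 4 days, with compound given in the diet at the stated daily dose. Galactitol accumulation was measured in lens, sciatic nerve and diaphragm, and % inhibition was taken versus the nontreated group. Means are from three to eight drug-treated tissue samples. Dunnett's multiple comparison test was applied, with p > 0.05 reported as not significant.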

The target in assay [5] is Aldo-keto reductase family 1 member B1 (Bos taurus) (UniProt P16116). Nature of the assay: In vitro aldose reductase inhibitory activity measured by NADPH-dependent inhibition of glyceraldehyde reduction in a partially purified bovine lens preparation at 10E-6 M. The procedure, abridged:
as §2

For assay [6], the system named is Rattus norvegicus. The assay is described as follows: In vivo galactitol inhibitory activity measured by its ability to inhibit galactitol accumulation in sciatic nerve at 3 mg/Kg/day. The format is functional. An outline of the steps:
as §3

Assay [7] concerns Rattus norvegicus. The assay is described as follows: In vivo galactitol inhibitory activity measured by its ability to inhibit galactitol accumulation in sciatic nerve at 6 mg/Kg/day; NS=Not significant (% Inhibition). The format is functional, organism-based. An outline of the steps: as §3
Assay [8] deals with Rattus norvegicus. Nature of the assay: In vivo galactitol inhibitory activity measured by its ability to inhibit galactitol accumulation in diaphragm at 9 mg/Kg/day; NS=Not significant (% Inhibition). The format is functional, organism-based. An outline of the steps:
as §1

Assay [9] deals with Rattus norvegicus. Nature of the assay: In vivo galactitol inhibitory activity measured by its ability to inhibit galactitol accumulation in lens at 9 mg/Kg/day; NS=Not significant (% Inhibition). Particulars: Lens of camera-type eye. In kind it is functional, organism-based. The procedure, abridged:
as §3

Assay [10] has as its system Rattus norvegicus. Nature of the assay: In vivo galactitol inhibitory activity measured by its ability to inhibit galactitol accumulation in sciatic nerve at 9 mg/Kg/day; NS=Not significant (% Inhibition). In kind it is functional, organism-based. The procedure, abridged: as §3
For assay [11], the system named is Rattus norvegicus. Nature of the assay: In vivo galactitol inhibitory activity measured by its ability to inhibit galactitol accumulation in diaphragm at 3 mg/Kg/day; NS=Not significant (% Inhibition). In kind it is functional, organism-based. An outline of the steps: as §1
Assay [12] deals with Rattus norvegicus. The assay is described as follows: In vivo galactitol inhibitory activity measured by its ability to inhibit galactitol accumulation in lens at 6 mg/Kg/day; NS=Not significant (% Inhibition). The format is functional, organism-based. As to conditions: Lens of camera-type eye. The procedure, abridged: as §1
Assay [13] has as its system Rattus norvegicus. The assay is described as follows: In vivo galactitol inhibitory activity measured by its ability to inhibit galactitol accumulation in diaphragm at 6 mg/Kg/day; NS=Not significant (% Inhibition). In kind it is functional, organism-based. An outline of the steps: as §1
For assay [14], the system named is Rattus norvegicus. The assay is described as follows: In vivo galactitol inhibitory activity measured by its ability to inhibit galactitol accumulation in lens at 3 mg/Kg/day; NS=Not significant (% Inhibition). In kind it is functional, organism-based. Particulars: Lens of camera-type eye. The procedure, abridged:
as §1

The subject of assay [15] is Rattus norvegicus. The assay is described as follows: In vivo galactitol inhibitory activity measured by its ability to inhibit galactitol accumulation in diaphragm at 3 mg/Kg/day. In kind it is functional. The procedure, abridged:
as §1

The subject of assay [16] is Rattus norvegicus. The assay is described as follows: In vivo galactitol inhibitory activity measured by its ability to inhibit galactitol accumulation in lens at 6 mg/Kg/day. In kind it is functional, Lens of camera-type eye. Particulars: Rattus norvegicus, Lens of camera-type eye. An outline of the steps:
as §1

Assay [17] has as its system Rattus norvegicus. The assay is described as follows: In vivo galactitol inhibitory activity measured by its ability to inhibit galactitol accumulation in lens at 10 mg/Kg/day. Particulars: Lens of camera-type eye. In kind it is functional. The procedure, abridged: as §1
In assay [18] the test system is Rattus norvegicus. Nature of the assay: In vivo galactitol inhibitory activity measured by its ability to inhibit galactitol accumulation in sciatic nerve at 10 mg/Kg/day; NS=Not significant (% Inhibition). In kind it is functional, organism-based. An outline of the steps:
as §3

Assay [19] concerns Rattus norvegicus. Nature of the assay: In vivo galactitol inhibitory activity measured by its ability to inhibit galactitol accumulation in diaphragm at 10 mg/Kg/day. The format is functional. An outline of the steps: as §1
Assay [20] has as its system Rattus norvegicus. Nature of the assay: In vivo galactitol inhibitory activity measured by its ability to inhibit galactitol accumulation in diaphragm at 6 mg/Kg/day. The format is functional. An outline of the steps: as §1
Assay [21] relates to Rattus norvegicus. Nature of the assay: In vivo galactitol inhibitory activity measured by its ability to inhibit galactitol accumulation in sciatic nerve at 32 mg/Kg/day. In kind it is functional. The procedure, abridged:
as §3

In assay [22] the test system is Rattus norvegicus. Nature of the assay: In vivo galactitol inhibitory activity measured by its ability to inhibit galactitol accumulation in lens at 32 mg/Kg/day. The format is functional. Particulars: Lens of camera-type eye. An outline of the steps: as §1
In assay [23] the test system is Rattus norvegicus. The assay is described as follows: In vivo galactitol inhibitory activity measured by its ability to inhibit galactitol accumulation in sciatic nerve at 6 mg/Kg/day. In kind it is functional. The procedure, abridged: as §3
In assay [24] the test system is Rattus norvegicus. Nature of the assay: In vivo galactitol inhibitory activity measured by its ability to inhibit galactitol accumulation in sciatic nerve at 97 mg/kg/day. The format is functional. An outline of the steps: as §3
For assay [25], the system named is Rattus norvegicus. The assay is described as follows: In vivo galactitol inhibitory activity measured by its ability to inhibit galactitol accumulation in diaphragm at 97 mg/kg/day. In kind it is functional. The procedure, abridged: as §1
The test system of assay [26] is Rattus norvegicus. The assay is described as follows: In vivo galactitol inhibitory activity measured by its ability to inhibit galactitol accumulation in lens at 97 mg/Kg/day; NS=Not significant (% Inhibition). As to conditions: Lens of camera-type eye. The format is functional, organism-based. An outline of the steps:
as §3

The subject of assay [27] is Rattus norvegicus. Nature of the assay: In vivo galactitol inhibitory activity measured by its ability to inhibit galactitol accumulation in sciatic nerve at 46 mg/Kg/day; NS=Not significant (% Inhibition). In kind it is functional, organism-based. An outline of the steps: as §3
The subject of assay [28] is Rattus norvegicus. The assay is described as follows: In vivo galactitol inhibitory activity measured by its ability to inhibit galactitol accumulation in diaphragm at 46 mg/Kg/day; NS=Not significant (% Inhibition). In kind it is functional, organism-based. An outline of the steps: as §1
Assay [29] has as its system Rattus norvegicus. Nature of the assay: In vivo galactitol inhibitory activity measured by its ability to inhibit galactitol accumulation in lens at 46 mg/Kg/day. The format is functional. As to conditions: Lens of camera-type eye. An outline of the steps: as §1
Assay [30] deals with Rattus norvegicus. The assay is described as follows: In vivo galactitol inhibitory activity measured by its ability to inhibit galactitol accumulation in diaphragm at 4 mg/Kg/day; NS=Not significant (% Inhibition). The format is functional, organism-based. The procedure, abridged: as §1
The test system of assay [31] is Rattus norvegicus. The assay is described as follows: In vivo galactitol inhibitory activity measured by its ability to inhibit galactitol accumulation in sciatic nerve at 4 mg/Kg/day; NS=Not significant (% Inhibition). The format is functional, organism-based. An outline of the steps: as §3
The test system of assay [32] is Rattus norvegicus. The assay is described as follows: In vivo galactitol inhibitory activity measured by its ability to inhibit galactitol accumulation in lens at 4 mg/Kg/day; NS=Not significant (% Inhibition). In kind it is functional, organism-based. As to conditions: Lens of camera-type eye. The procedure, abridged:
as §1

Broadly, the inhibition is the percentage by which the read-out fell short of the control. `CCN1C(=O)c2ccc(Cl)cc2C12CC(=O)NC2=O` (stereo not given): the inhibition entry in the assay on Rattus norvegicus [1], in the assay on Rattus norvegicus [2] and with Rattus norvegicus [4] was “inactive” throughout. The inhibition came to 14% in assay [3] and 37% in assay [5]. Also, in the assay with Mus musculus, the Decrease is less than 15%.
Broadly, the inhibition in vivo is the percentage by which the read-out fell short of the control. Low readings indicate little suppression, high ones strong suppression. In the assay on Rattus norvegicus [6], `CN1C(=O)c2c(Cl)cccc2C12CC(=O)NC2=O` (stereo not given) showed an inhibition in vivo at 3 mg/kg/day of 21%. Further, the inhibition entry in the assay on Rattus norvegicus [7], with Rattus norvegicus [8], in the assay with Rattus norvegicus [9], in the assay on Rattus norvegicus [10], in the assay with Rattus norvegicus [11] and in the assay with Rattus norvegicus [12] was “inactive” throughout. The inhibition entry in the assay with Rattus norvegicus [13] and in the assay on Rattus norvegicus [14] was “inactive” each time. Further, the inhibition worked out at 29% in assay [3] and 65% in assay [5]. Further, the Decrease with Mus musculus is listed as less than 15%.
On to `Cc1ccc2c(c1)C(=O)N(C)C21CC(=O)NC1=O` (stereo not given), for which the inhibition in vivo at 3 mg/kg/day was 20% in the assay on Rattus norvegicus [6] and 27% in the assay on Rattus norvegicus [15]. For the same compound, the inhibition entry in the assay with Rattus norvegicus [7], in the assay on Rattus norvegicus [18] and in the assay with Rattus norvegicus [14] was “inactive” in each case. The inhibition in vivo at 6 mg/kg/day with Rattus norvegicus [16] was 13%; in the assay on Rattus norvegicus [20], 39%. The inhibition in vivo at 10 mg/kg/day in the assay on Rattus norvegicus [17] is 12%; with Rattus norvegicus [19], 47%. Further, the inhibition in [3] worked out at 26%; in assay [5], 61%. The Decrease in the assay with Mus musculus was less than 15%.
Regarding `CN1C(=O)c2cccc(Cl)c2C12CC(=O)NC2=O` (stereo not given), the inhibition in vivo at 32 mg/kg/day was found to be 32% in the assay with Rattus norvegicus [21] and 13% with Rattus norvegicus [22]. Moreover, the inhibition in [3] stood at 19%; in assay [5], 57%.
As for `COc1ccc2c(C(=S)N(C)CC(=O)O)cccc2c1C(F)(F)F` [TOLRESTAT], the inhibition in vivo at 6 mg/kg/day with Rattus norvegicus [23] came out at 53%; with Rattus norvegicus [20] it was 80%. Also, the inhibition result in the assay with Rattus norvegicus [12] was “inactive”.
Turning to `O=C1CC2(C(=O)N1)c1cc(Cl)ccc1C(=O)N2Cc1ccc(Br)cc1F` (stereo not given), the inhibition in vivo at 97 mg/kg/day is 24% in the assay with Rattus norvegicus [24] and 30% in the assay on Rattus norvegicus [25]. Besides, the inhibition in [3] turned out to be 13%; in assay [5] it was 70%. The compound further showed a Decrease in the assay on Mus musculus of less than 15%. In addition, the inhibition entry in the assay on Rattus norvegicus [26] is “inactive”.
Consider `O=C(O)CN1C(=O)c2ccccc2C12CC(=O)NC2=O` (stereo not given), for which the inhibition entry in the assay with Rattus norvegicus [27] and in the assay on Rattus norvegicus [28] was “inactive” each time. For the same compound, the inhibition in vivo at 46 mg/kg/day in the assay with Rattus norvegicus [29] is 17%.
With `CCCN1C(=O)c2cc(Cl)c(Cl)cc2C12CC(=O)NC2=O` (stereo not given), the inhibition entry in the assay on Rattus norvegicus [30], in the assay with Rattus norvegicus [31] and in the assay on Rattus norvegicus [32] was “inactive” in each case. The Decrease in the assay with Mus musculus was less than 15%.

Values taken from ChEMBL document CHEMBL1126205, “Novel spirosuccinimides with incorporated isoindolone and benzisothiazole 1,1-dioxide moieties as aldose reductase inhibitors and antihyperglycemic agents” (1992).
